This is one part of a sample in which hits are shown more often than they occur.
Apaf1 activ = activates human Apaf-1 apoptosome. O14727. activity change, negative = activation, % at 20 µM. AID 489031. Apaf-1 apoptosome caspase-3 activation, DEVD-Rh110 fluorescence; hits give low values. hit rate 0.31% among 330,000;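 active = activity change at or below -40% at 20 µM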
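Material: biochemical Apaf-1 apoptosome reconstitution; Medium: 20 mM HEPES buffer, pH 7.5, containing CHAPS and BSA; Reagent: dATP, cytochrome c, and (Z-DEVD)2-Rh110 caspase-3 substrate; Times: 30 min preincubation, 50 min reaction, room temperature; Signal: Rh110 fluorescence, excitation 480 nm, emission 540 nm; Measure: Caspase-3 activity via Apaf-1.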
Rh110 interf act = Rh110 signal interference in Apaf-1 activator counter-screen | shares compounds with Apaf1 activ | Rh110 fluorescence interference, quenched caspase reaction, Ex480/Em540 | fluorescence interference (activity change), % at 20 µM, hits read low | 980 tested, under 10 active | AID 504616;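 active = mean activity change at or below -40% when tested at 20 µM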
Apaf-1 act conf = confirmation of human Apaf-1 activators; shares compounds with Apaf1 activ; reconstituted apoptosome caspase-3 activity, DEVD-Rh110 fluorescence; hits give low values; activity change, negative = activation, % at 20 µM; hit rate 5% among 980; AID 504617;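 active = mean activity change at or below -40%, meaning activation of 40% or more, at 20 µM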
Numbers without * were called inactive; nt = not tested or not shown.

SMILES | Apaf1 activ | Rh110 interf act | Apaf-1 act conf
O=C1OC(Nc2ccc3ncccc3c2)c2ccccc21 (configuration not stated) | 82.1 | nt | nt
COc1ccc(NS(=O)(=O)c2ccc(C)c(NC(=O)CN3C(=O)NC4(CCCC4)C3=O)c2)cc1 | 82.2 | nt | nt
COc1ccc(N/C=C2\CCc3ccccc3C2=O)cc1 | 79.2 | nt | nt
CSc1ccc(CCNC(=O)c2cc(-c3ccccc3)c(N3CCOCC3)s2)cc1 | -370.0* | 6.8 | 16.6
CCC(CN(C)C)Oc1cc(NCc2ccccc2)c2ncn(C(C)C)c2c1 (configuration not stated) | 97.9 | nt | nt
CC(C)[N+]1(C)[C@@H]2CC[C@H]1CC(OC(=O)C(CO)c1ccccc1)C2 (some centres not stated) | -5.4 | nt | nt
Nc1cc(S(=O)(=O)O)cc([N+](=O)[O-])c1O | -110.2* | -4.9 | 3.7
CN(C)CCN(C(=O)c1ccc2c(c1)CCCC2)c1nc2cc3c(cc2s1)OCCO3 | 43.6 | nt | nt
COc1ccc(C(=O)n2nc(-c3ccccc3)nc2N)cc1OC | -363.1* | -5.8 | 9.8
Cc1ccc2c(c1)c1cccc3c1n2CCN3CCC(N)=O | 51.3 | nt | nt
Cc1cc(NC(=O)CCSc2ccccc2)ccc1Br | -65.0* | 15.1 | 22.0
C#CCOCCOCCOCCNc1nc(N2CCN(C(=O)CCCCCCCCCCNC(=O)[C@@H](CCSC)n3cc(CCO)nn3)CC2)nc(N2CCN(C(=O)CCCCCCCCCCNC(=O)[C@H](CCC(=O)O)n3cc(CCCCCN)nn3)CC2)n1 | 61.6 | nt | nt
CCOC(=O)COc1ccc(S(=O)(=O)NCC2CCCO2)cc1 (configuration not stated) | -185.3* | 0.2 | 8.3
CC1(C)Cc2ccccc2C2=NNC(=O)C2=N1 | 62.1 | nt | nt
CC(C)=C1C2C=CC1C1C(=O)N(c3ccc4c(c3)OCO4)C(=O)C21 (configuration not stated) | -71.4* | 0.9 | 9.8
O=C(CSc1nncc2ccccc12)N1CCOCC1 | -543.2* | 1.0 | 7.0
CCCn1nnc(NC(=O)c2ccc(-c3cccc(Cl)c3)o2)n1 | -43.9* | -3.6 | 10.2
Cc1ccccc1-n1c(C)nc2ccccc21 | -75.2* | -5.7 | 5.3
CC1(c2ccc(OC(F)F)cc2)NC(=O)N(CC(=O)Nc2ccc(N3CCCCC3)cc2)C1=O (configuration not stated) | 53.2 | nt | nt
CCC1CCCCN1CCCNC(=O)CC1Oc2ccc(C)cc2NC1=O (configuration not stated) | -92.7* | 8.3 | 11.0
COc1ccc(NC(=S)N2CCC(C(=O)c3ccc(C)cc3)CC2)cc1 | -102.6* | 6.7 | 3.2
COc1ccc2ccccc2c1C1CC(=O)N2CN(C)CSC2=C1C#N (configuration not stated) | 71.2 | nt | nt
CC1=NN(c2ccc(C)cc2C)C(=O)C1C(c1cccc(O)c1)C1C(=O)N(c2ccc(C)cc2C)N=C1C (configuration not stated) | 85.3 | nt | nt
CN1CCN(c2ccc(S(=O)(=O)N3CCCCC3)cc2NC(=O)c2ccc3ccccc3c2)CC1 | -154.8* | 4.2 | 7.6
CC(=O)N(C1=C(Cl)C(=O)c2ccccc2C1=O)C1CCCCC1 | 85.4 | nt | nt
SMILES | Apaf1 activ | Rh110 interf act | Apaf-1 act conf
CCCCCN=C(N)N/N=C/c1c[nH]c2ccc(OC)cc12 | 78.2 | nt | nt
CCOC(=O)C1=C(COCCN)NC(C)=C(C(=O)OC)C1c1ccccc1Cl (configuration not stated) | 39.5 | nt | nt
C#CCOCCOCCOCCNc1nc(N2CCN(C(=O)[C@H]([C@@H](C)CC)n3cc([C@@H](N)CC(C)C)nn3)CC2)nc(N2CCN(C(=O)[C@H](Cc3cc4ccccc4[nH]3)n3cc([C@@H](N)Cc4ccc(O)cc4)nn3)CC2)n1 | 56.4 | nt | nt
Cn1c(=O)n(C)c2cc(/C=N/NC(=O)c3cc4cc(Br)ccc4o3)ccc21 | 43.0 | nt | nt
CCN(C(=S)NC(=O)c1ccco1)c1cccc2ccccc12 | 82.5 | nt | nt
C[N+]1(C)CCC(=C2c3ccccc3CC(=O)c3sccc32)CC1 | 57.3 | nt | nt
CC1(C(=O)O)Oc2cccnc2NC1=O (configuration not stated) | -221.4* | -3.1 | 7.2
C#CCOCCOCCOCCNc1nc(N2CCN(C(=O)[C@H](CCCCN)n3cc([C@@H](N)CC(N)=O)nn3)CC2)nc(N2CCN(C(=O)[C@H](CCCCN)n3cc([C@@H](N)CC(N)=O)nn3)CC2)n1 | 55.2 | nt | nt
CN1CCN(c2ccc(S(=O)(=O)N3CCCCC3)cc2NC(=O)/C=C/c2ccc(Cl)c([N+](=O)[O-])c2)CC1 | 51.2 | nt | nt
COc1ccc(C(=O)CSc2nnc(-c3cccnc3)n2Cc2ccco2)cc1 | -50.3* | -0.7 | 7.7
CC(C)Oc1cccc(C(=O)Nc2ncn[nH]2)c1 | -47.8* | 2.5 | 8.9
O=C1c2ccccc2-c2nnc(-c3ccc(O)cc3)cc21 | 90.7 | nt | nt
COC(=O)c1[nH]c2cc(C)ccc2c1NC(=O)CN1CCc2cc(OC)c(OC)cc2C1 | -175.9* | -1.6 | 12.1
CC(C)C(=O)NC(c1cccs1)c1cc([N+](=O)[O-])c2cccnc2c1O (configuration not stated) | 68.3 | nt | nt
C=C(C)C(=O)Nc1cccc(C2=NOC3(C2)C[C@@H](C(N)=O)N(C(=O)CC(c2ccccc2)c2ccccc2)C3)c1 (some centres not stated) | -107.0* | 14.0 | -36.0
CCOc1cc(/C=N/NC(=O)C(=O)NCCCOC(C)C)cc(Br)c1O | -173.2* | -0.4 | 12.1
Cc1cccc(-c2cc3c(nn2)-c2ccccc2C3=O)c1 | 91.1 | nt | nt
CCOC(=O)c1[nH]c2ccc(Br)cc2c1NC(=O)CCN1CCCC(C)C1 (configuration not stated) | 97.3 | nt | nt
COc1cc(C(=O)N2CCN(c3cccc(C)c3C)CC2)ccc1OCC(=O)N1CCOCC1 | 50.8 | nt | nt
COc1ccc(-c2cc(C)no2)cc1S(=O)(=O)NCCc1ccco1 | -382.3* | 5.3 | -0.9
CC(Oc1ccc2ccccc2c1)C(=O)NNC(=O)Nc1ccccc1F (configuration not stated) | -132.1* | -4.6 | 10.9
Oc1ccc2ccccc2c1CN1CCN(c2ccccc2F)CC1 | -318.7* | -3.4 | 6.2
CN1CCN(S(=O)(=O)c2ccc(N3CCN(C(c4ccccc4)c4ccccc4)CC3)nc2)CC1 | -77.6* | -2.5 | 11.4
C#CCOCCOCCOCCNc1nc(N2CCN(C(=O)CCCCCCCCCCNC(=O)[C@H]([C@@H](C)CC)n3cc(CCCCN=C(N)N)nn3)CC2)nc(N2CCN(C(=O)CCCCCCCCCCNC(=O)[C@H](CCCCN)n3cc(C)nn3)CC2)n1 | 73.2 | nt | nt
CCCCN=Cc1c(C)[nH]n(-c2ccccc2)c1=S | -80.0* | 0.8 | 11.7
SMILES | Apaf1 activ | Rh110 interf act | Apaf-1 act conf
Cc1[nH]c2ccccc2c1C(C#N)(C#N)C1C(=O)c2ccccc2C1=O | 72.5 | nt | nt
Nc1ccc2nc3c(c(Cl)c2c1)CCCC3 | 63.5 | nt | nt
Cc1cc2occ(CC(=O)NC3CCCc4ccccc43)c2cc1C (configuration not stated) | -163.8* | -2.5 | 17.0
COc1cc2c(cc1OC)C1=C(C#N)CCC(=O)N1CC2 | 50.0 | nt | nt
CC(C)(C)NC(=O)c1cc(-c2ccc3c(c2)OCO3)nc2ccccc12 | -71.3* | 4.0 | 1.1
Cc1nnc(N=c2ssnc2Cl)o1 | 50.0 | nt | nt
CCN(CC)c1ccc(/C=N/N=C(N)N)c(O)c1 | -156.5* | -2.8 | 8.6
CN(CCC#N)C(=O)COC(=O)c1cc(Cl)cc(Cl)c1N | -63.1* | 11.3 | 16.9
O=C(C1CCCN(S(=O)(=O)c2cnc[nH]2)C1)N1CCN(Cc2ccccc2)CC1 (configuration not stated) | 40.5 | nt | nt
NC(=O)OCC(COC(N)=O)c1ccccc1 | -6.0 | nt | nt
